Source: ChEMBL document CHEMBL4359929, “Piperidine and piperazine inhibitors of fatty acid amide hydrolase targeting excitotoxic pathology” (Bioorg Med Chem, 2019)
Calls of active or inactive are those of the source. No cut-off for these calls is given here.

Tests used:
[1] = Stability in rat gastric fluid assessed as half life; assay type: ADME, tissue-based, Gastric juice
Method in brief: (§1)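 Stability assessed as half-life in human, rat and mouse plasma and gastric fluid, and in human, rat and mouse liver microsomal preparations.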

[2] = Stability in mouse plasma assessed as half life; assay type: ADME, cell-free; method in brief: as §1
[3] = molecular target: Cannabinoid receptor 1 (Rattus norvegicus) (UniProt P20272); assay: Displacement of [3H]CP55940 from CB1 receptor in rat brain by competition-equilibrium binding analysis
[4] = molecular target: T1, Monoacylglycerol lipase ABHD6 (Rattus norvegicus) (UniProt Q5XI64); assay: Inhibition of ABHD6 in rat brain membrane at 1 to 10 uM incubated for 30 mins followed by incubation with FP-Rh probe for 45 mins by ABPP assay; assay type: cell membranes
T1 sequence (whole entry): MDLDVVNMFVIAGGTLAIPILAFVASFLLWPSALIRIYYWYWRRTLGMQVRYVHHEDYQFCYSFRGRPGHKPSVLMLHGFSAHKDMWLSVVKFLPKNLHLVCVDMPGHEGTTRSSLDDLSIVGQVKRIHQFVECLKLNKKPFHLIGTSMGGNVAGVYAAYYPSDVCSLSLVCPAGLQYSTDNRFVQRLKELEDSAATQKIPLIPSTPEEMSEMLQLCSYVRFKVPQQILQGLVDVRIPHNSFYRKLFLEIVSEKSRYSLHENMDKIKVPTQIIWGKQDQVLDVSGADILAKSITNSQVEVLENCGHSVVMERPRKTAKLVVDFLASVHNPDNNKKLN
Method in brief: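 Gel-based competitive ABPP on rat brain membrane homogenates (10 mg/mL protein). Compound at 1 and 10 μM or DMSO for 30 min at room temperature, then 10 μM rhodamine-tagged fluorophosphonate probe for 45 min at room temperature. FAAH was run with a reference FAAH inhibitor at 10 μM as positive control. Serine hydrolase labelling read by in-gel fluorescence.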

[5] = Stability in mouse gastric fluid assessed as half life; assay type: ADME, tissue-based, Gastric juice; method in brief: as §1
[6] = Stability in rat plasma assessed as half life; assay type: ADME, cell-free; method in brief: as §1
[7] = Stability in human liver microsomes assessed as half life; assay type: ADME, Microsome; method in brief: as §1
[8] = molecular target: T2, Fatty-acid amide hydrolase 1 (Homo sapiens, UniProt O00519); assay: Inhibition of human recombinant MBP-tagged FAAH expressed in Escherichia coli cells using AAMCA as substrate incubated for 15 mins followed by substrate addition and measured after every 20 mins for 4 hrs by fluorescence based assay
T2 sequence (O00519 whole entry): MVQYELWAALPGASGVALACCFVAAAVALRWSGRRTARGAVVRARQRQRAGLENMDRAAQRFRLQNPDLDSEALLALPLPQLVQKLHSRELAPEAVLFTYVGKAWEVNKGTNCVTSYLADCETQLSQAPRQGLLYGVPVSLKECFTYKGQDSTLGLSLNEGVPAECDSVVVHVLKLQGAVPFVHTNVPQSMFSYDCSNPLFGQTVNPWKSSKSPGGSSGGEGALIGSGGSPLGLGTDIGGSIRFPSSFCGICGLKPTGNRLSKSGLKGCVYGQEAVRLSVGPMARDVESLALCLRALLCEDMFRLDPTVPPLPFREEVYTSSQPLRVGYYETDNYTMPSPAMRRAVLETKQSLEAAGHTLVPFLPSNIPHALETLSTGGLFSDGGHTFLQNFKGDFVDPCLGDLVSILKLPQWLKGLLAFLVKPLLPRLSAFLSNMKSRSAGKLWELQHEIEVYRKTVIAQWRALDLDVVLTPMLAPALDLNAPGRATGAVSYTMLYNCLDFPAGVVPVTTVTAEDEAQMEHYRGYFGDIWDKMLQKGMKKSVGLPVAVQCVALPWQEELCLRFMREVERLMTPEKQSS
Method in brief: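 Fluorescent enzyme assay in throughput format. Human recombinant FAAH or purified rat FAAH used arachidonoyl 7-amino-4-methylcoumarin amide as substrate; human recombinant MGL was run by a similar fluorometric procedure.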

Homo sapiens = species: Homo sapiens; assay: Selectivity ratio of IC50 for human recombinant His-tagged MGL expressed in Escherichia coli BL21 DE3 cells to IC50 for human recombinant MBP-tagged FAAH expressed in Escherichia coli cells by fluorescence based assay
[9] = molecular target: Cannabinoid receptor 2 (Homo sapiens) (UniProt P34972); assay: Displacement of [3H]CP55940 from human CB2 receptor expressed in HEK293 cells by competition-equilibrium binding analysis; assay type: cell-based
Method in brief: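 HEK293 cell membranes expressing mouse or human CB2; competition-equilibrium binding against [3H]CP-55,940.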

Rattus norvegicus = species: Rattus norvegicus; assay: Neuroprotective activity against Sprague-Dawley rat assessed as decrease in KA-induced seizure severity; assay type: functional, organism-based
Hippocampus [10] = assay: (§2) Neuroprotective activity against Sprague-Dawley rat hippocampus assessed as decrease in KA-induced excitotoxicity by measuring increase in GluR1 level in dense neuropil at 3 to 30 uM preincubated for 1 hr followed by KA stimulation for 2 hrs in continued presence of compound followed by KA wash out and then further incubation with compound for 24 hrs by immunostaining analysis; assay type: functional, tissue-based
Method in brief: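 Same hippocampal slice kainic acid protocol (60 μM, 2 h, after 1 h pretreatment; 24 h recovery with compound). Fixed hippocampal tissue from each treatment group immunostained with anti-GluR1 (1:200).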

Hippocampus [11] = assay: as §2, with “syn protein” for “GluR1”; assay type: functional, tissue-based

Sequence of Cannabinoid receptor 2 (Homo sapiens) (P34972 whole entry): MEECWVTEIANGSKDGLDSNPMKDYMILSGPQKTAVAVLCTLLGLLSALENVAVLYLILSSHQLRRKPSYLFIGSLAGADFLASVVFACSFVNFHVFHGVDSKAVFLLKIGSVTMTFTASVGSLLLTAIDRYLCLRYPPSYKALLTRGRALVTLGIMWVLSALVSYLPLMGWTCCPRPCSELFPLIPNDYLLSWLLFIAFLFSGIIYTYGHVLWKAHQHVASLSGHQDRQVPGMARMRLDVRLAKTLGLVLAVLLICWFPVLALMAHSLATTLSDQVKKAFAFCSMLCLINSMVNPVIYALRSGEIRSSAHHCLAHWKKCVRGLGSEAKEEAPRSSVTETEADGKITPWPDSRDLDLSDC
Sequence of Cannabinoid receptor 1 (Rattus norvegicus) (P20272 whole entry, looked up): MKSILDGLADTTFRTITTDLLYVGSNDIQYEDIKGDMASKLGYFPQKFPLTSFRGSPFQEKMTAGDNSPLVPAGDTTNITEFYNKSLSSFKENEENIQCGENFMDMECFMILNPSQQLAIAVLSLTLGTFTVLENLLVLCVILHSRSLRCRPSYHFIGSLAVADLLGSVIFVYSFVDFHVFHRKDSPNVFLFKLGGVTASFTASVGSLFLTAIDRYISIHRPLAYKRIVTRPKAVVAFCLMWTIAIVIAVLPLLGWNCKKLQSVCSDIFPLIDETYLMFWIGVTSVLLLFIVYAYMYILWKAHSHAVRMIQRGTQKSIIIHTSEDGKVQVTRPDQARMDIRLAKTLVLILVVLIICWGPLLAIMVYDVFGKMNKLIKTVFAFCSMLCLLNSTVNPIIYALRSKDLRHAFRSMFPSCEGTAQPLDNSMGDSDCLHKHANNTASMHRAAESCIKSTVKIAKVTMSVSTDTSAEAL

Row | Structure (SMILES) | half-life [1] [h] | half-life [2] [h] | Activity [3] | inhibition [4] | half-life [5] [h] | half-life [6] [h] | half-life [7] [h] | IC50 [8] [nM] | Ratio IC50 (Homo sapiens) | Activity [9] | Activity (Rattus norvegicus) | inhibition (Hippocampus [10]) | inhibition (Hippocampus [11])
1 | C[C@@H]1CN(c2ccc(F)cc2)CCN1C(=O)Oc1cccc(N2CCS(=O)(=O)CC2)c1 | > 1 | > 1 | inactive | inactive | > 1 | > 1 | 0.25 to 0.417 | 11.7 | > 1000 | inactive | – | – | –
2 | O=C(Oc1cccc(N2CCS(=O)(=O)CC2)c1)N1CCC(c2ccc(N3CCC3)cc2)CC1 | > 1 | > 1 | inactive | inactive | > 1 | > 1 | 0.25 to 0.417 | 7.9 | > 1000 | inactive | Active | Active | Active
